Shown are actives, neighbours in structure and some others; about 3.5% of the full set was active somewhere.
MrgX1 ag: agonists of human MrgX1 receptor. MrgX1-HEK293 cells, Fluo-4 calcium fluorescence, agonist mode; hits give high values. AID 588627. 310,000 tested, 0.44% active. Q96LB2. B-score at 10 µM;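 active = calcium response B-score plate-corrected fluorescence ratio at least 3 library SD, with starting fluorescence B-score inside 5 SD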
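System: HEK293 cells stably expressing human MrgX1 receptor; Dosing: test compound in the initial addition of three; Schedule: overnight plating, then 30 min 37 °C plus 30 min room-temperature dye loading; Detection: kinetic calcium dye fluorescence, Fluo-4 NW; Controls: per-plate positive and negative controls for Z′ factor.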
MrgX1 antag: blocks BAM8-22 activation of human MrgX1 receptor; B-score at 10 µM; Q96LB2; 310,000 tested, 1.3% active; MRGX1-HEK293 calcium flux, Fluo-4, BAM8-22 antagonism; hits give low values;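 active = calcium-response B-score plate-corrected more than 3 library SD below zero, starting fluorescence within 5 deviations, no agonist response on first addition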;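 also: peak minus trough fluorescence over baseline after final BAM8-22 challenge near maximal dose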
MrgX1 PAM: human MrgX1 positive allosteric modulation, primary screen; Q96LB2; MrgX1-HEK293, Fluo-4 calcium flux, FDSS; hits give high values; B-score at 10 µM; 310,000 tested, 0.63% active;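 active = plate-corrected calcium response at least 3 library SD above typical, normal starting fluorescence, not activating the receptor alone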;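 also: compound read alongside a low EC10 to EC30 dose of BAM8-22 agonist; peak minus trough fluorescence over baseline measured at the second addition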
RGS4 act: RGS4 potentiation or activation. 310,000 tested, 0.92% active. HEK293 M3R/inducible RGS4, carbachol calcium flux Fluo4; hits give low values. AID 463111. B-score at 10 µM;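 active = B-score of the integrated calcium signal more than 4 SD below the library mean, with starting fluorescence not abnormally high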;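 also: negative B-score means reduced calcium response which marks RGS4 activation or potentiation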
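test system = HEK293 cells with stable M3R and inducible RGS4 | schedule = recording 10 s baseline at 1 Hz, 100 s post-agonist | technique = Fluo4-AM (2 µM) calcium-flux fluorescence, kinetic read | measure = Agonist-evoked peak-minus-minimum fluorescence over baseline, integrated ratio, B score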
RGS4 block: inhibitors of human RGS4 | P49798 | HEK293 M3R/RGS4 inducible, Fluo-4 calcium flux; hits give high values; triggered by carbachol at its EC20 | B-score at 10 µM | 310,000 tested, 0.45% active | AID 463165;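 active = B-score, a plate-corrected calcium signal, over three deviations above library mean, with baseline fluorescence within five deviations of library mean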;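 also: RGS4 expression induced by doxycycline in cells with stable M3 receptor; B-score is computed from the integrated fluorescence ratio over baseline after carbachol; higher B-score means a larger calcium signal and so more RGS4 inhibition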
Target sequence (P49798 whole entry, looked up): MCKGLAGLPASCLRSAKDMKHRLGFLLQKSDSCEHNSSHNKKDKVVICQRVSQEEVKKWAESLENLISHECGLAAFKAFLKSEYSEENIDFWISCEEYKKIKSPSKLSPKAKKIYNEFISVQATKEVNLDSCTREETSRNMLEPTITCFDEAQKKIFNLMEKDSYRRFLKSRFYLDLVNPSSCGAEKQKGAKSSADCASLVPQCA
RGS4 inh valid: validation of RGS4 inhibitors; shares compounds with RGS4 block; HEK293 M3R/RGS4, carbachol calcium Fluo-4 fluorescence; carbachol added at its EC20; 0 = buffer wells, 100 = carbachol control; calcium response, % at 10 µM; 1,700 tested, 65% active;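 active = duplicate-averaged calcium response above the buffer-only control mean plus 5 SD of those controls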;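 also: integrated fluorescence ratio F max minus min over baseline F0; higher response in RGS4-induced cells means RGS4 inhibition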
RGS4 uninduced: non-induced cell nonspecific activity of RGS4 inhibitors; shares compounds with RGS4 block; HEK293 M3R non-induced, carbachol calcium Fluo-4; submaximal (EC20) carbachol stimulus; buffer wells 0%, carbachol control wells 100%; activity (percent), % at 10 µM; 1,900 tested, 20% active; call rule not given here;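 also: RGS4 induction absent so cells express M3R without RGS4; higher means more calcium signal and flags a non-specific hit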
M3R basal Ca ctr: second RGS4 inhibitor counter-screen in uninduced cells lacking carbachol | shares compounds with RGS4 block | HEK293 M3R/RGS4 non-induced, Fluo-4 calcium, no carbachol; normalised: buffer wells 0%, carbachol wells 100% | calcium response (agonist-mode artifact), % at 10 µM | 1,900 tested, 22% active | AID 493001;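 active = duplicate-averaged calcium rise in uninduced cells above buffer wells' mean plus 5 SD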
The depositor's hits bear a star; i = inactive; nt = not tested or not shown.

SMILES | MrgX1 ag | MrgX1 antag | MrgX1 PAM | RGS4 act | RGS4 block | RGS4 inh valid | RGS4 uninduced | M3R basal Ca ctr
COc1ccc(CCNC(=O)C(=O)NCC2OCCCN2S(=O)(=O)c2cc(C)ccc2C)cc1 (stereo not given) | i | i | i | i | i | nt | nt | nt
Cc1ccccc1-c1nc2ccc(Cl)cc2c(=O)n1O | i | i | i | i | i | nt | nt | nt
CCOCCCNC(=O)CN1C(=O)COc2ccc(S(=O)(=O)N3CC(C)CC(C)C3)cc21 (stereo not given) | i | i | i | i | i | nt | nt | nt
CCN(CC)c1ccc(/C=N\N2CCN(Cc3ccc(C)cc3)CC2)cc1 | i | i | i | i | i | i | i | i
O=C(NCc1ccccc1)c1nc2c(nnn2Cc2cccc(Cl)c2)c(=O)[nH]1 | i | i | i | i | 4.94* | 22.5%* | i | i
COc1ccccc1Oc1ccc(S(=O)(=O)N2CCCCC2C)cc1 (stereo not given) | i | i | i | i | i | nt | nt | nt
CCN(CC)CCn1c2c(c(SCC(=O)Nc3ccccc3Cl)nc1=O)CCC2 | i | i | i | i | i | nt | nt | nt
Cc1cccc(N2C(=O)N3[C@@H]4c5ccccc5OC[C@@H]4[C@@H](c4ccccc4)[C@@]3(C)C2=O)c1 | i | i | i | i | i | nt | i | i
Nc1nc(Nc2cccc(Cl)c2)nc(NCc2ccco2)c1[N+](=O)[O-] | i | i | i | i | 16.9* | 11.0%* | i | i
CNc1nc(N)c([N+](=O)[O-])c(Nc2cccc(Cl)c2)n1 | i | i | i | i | 14.9* | 10.0%* | 34.5%* | 10.0%*
Cc1ccc(S(=O)(=O)N(C)C)cc1NC(=O)COC(=O)Cc1ccsc1 | i | i | i | i | i | nt | nt | nt
CCOc1ccc(N(CC(=O)N2CCc3ccccc32)S(=O)(=O)c2c(C)noc2C)cc1 | i | i | i | i | i | nt | nt | nt
CCOC(=O)[C@@H]1[C@H]2COc3ccccc3[C@@H]2N2C(=O)N(c3ccccc3)C(=O)[C@@]12C | i | i | i | i | i | i | i | i
CC(NC(=O)/C(C#N)=C/c1ccc([N+](=O)[O-])o1)c1ccccc1 (stereo not given) | i | i | i | i | 6.24* | 16.0%* | i | 8.5%*
COC(=O)[C@H](Cc1ccccc1)NC(=O)c1ccc2ccccc2n1 | i | i | i | i | i | nt | nt | nt
CC1C/C(=C/c2ccccn2)C(=O)/C(=C/c2ccccn2)C1 (stereo not given) | i | i | i | i | 10.2* | 36.5%* | i | 13.0%*
Cn1c(CCNC(=O)c2ccco2)nc2cc(NC(=O)c3ccccc3)ccc21 | i | i | i | i | i | i | i | i
O=C(Cc1ccc([N+](=O)[O-])cc1)N/N=C/c1ccccc1F | i | i | i | i | i | nt | nt | nt
CC(=O)Nc1ccc(Nc2ccc3c4c(cc(=O)n3C)-c3ccccc3C(=O)c24)cc1 | i | i | i | i | i | nt | nt | nt
Cn1c(CCNC(=O)c2ccco2)nc2cc(NC(=O)c3ccco3)ccc21 | i | i | i | i | i | i | i | i
COc1cccc(CNC(=O)C2CCN(S(=O)(=O)c3c(C)nn(C)c3C)CC2)c1 | i | i | i | i | i | nt | nt | nt
CC(=O)Oc1ccc([C@@H]2COc3c(ccc4c3C=CC(C)(C)O4)C2)c(OC(C)=O)c1 | i | i | i | i | 6.12* | 17.0%* | i | i
N#Cc1ccccc1NC(=O)C1SC(=Nc2ccccc2)C(C(=O)Nc2ccc(Cl)cc2)=C1N (stereo not given) | i | i | i | i | 5.8* | i | i | i
OCC[C@H]1C[C@@H](O)[C@H](O)[C@]2(CCc3ccccc3CO2)O1 | i | i | i | nt | nt | nt | nt | nt
NC(=O)c1cc2c(s1)-c1cc(Cl)ccc1SC2 | i | i | i | i | 5.86* | 18.0%* | i | i

High-throughput results deposited in PubChem by Johns Hopkins Ion Channel Center.
